Only some compounds are listed: those with a hit (about 4.7% of all), similar ones and a draw of the others.
AHR act = AHR activators, primary screen, cell-based, luminescence, luciferase reporter, human; Aryl hydrocarbon receptor (Homo sapiens), P35869; AHR-responsive luciferase reporter cells; activation, % at 5 µM; 320,000 tested, 2.5% active; in the data active means activation above about 47%
Target sequence (P35869 whole entry, looked up): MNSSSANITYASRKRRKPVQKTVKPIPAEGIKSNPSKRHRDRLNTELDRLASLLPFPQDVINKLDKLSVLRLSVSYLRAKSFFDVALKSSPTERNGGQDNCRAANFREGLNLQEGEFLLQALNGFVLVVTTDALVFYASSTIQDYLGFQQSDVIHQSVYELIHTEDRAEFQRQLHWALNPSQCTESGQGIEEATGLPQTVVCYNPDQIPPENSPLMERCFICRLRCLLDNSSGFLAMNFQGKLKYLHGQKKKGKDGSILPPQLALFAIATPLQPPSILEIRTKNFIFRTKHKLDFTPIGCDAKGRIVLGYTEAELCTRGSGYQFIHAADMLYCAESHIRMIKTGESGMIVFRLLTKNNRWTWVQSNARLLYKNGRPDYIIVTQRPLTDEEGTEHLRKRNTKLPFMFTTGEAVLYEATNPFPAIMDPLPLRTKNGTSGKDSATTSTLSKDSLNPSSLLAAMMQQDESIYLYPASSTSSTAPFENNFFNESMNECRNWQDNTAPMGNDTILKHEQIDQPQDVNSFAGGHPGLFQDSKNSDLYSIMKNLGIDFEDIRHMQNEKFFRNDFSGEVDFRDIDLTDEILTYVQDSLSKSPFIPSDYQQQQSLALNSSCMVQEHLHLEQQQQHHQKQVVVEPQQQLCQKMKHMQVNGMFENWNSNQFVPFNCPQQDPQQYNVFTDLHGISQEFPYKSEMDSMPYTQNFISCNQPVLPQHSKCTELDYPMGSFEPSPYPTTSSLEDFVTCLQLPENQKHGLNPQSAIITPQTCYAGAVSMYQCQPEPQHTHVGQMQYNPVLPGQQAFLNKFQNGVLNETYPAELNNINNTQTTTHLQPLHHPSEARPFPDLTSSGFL
MC4R antag cAMP = MC4R antagonists of cAMP signaling, primary screen, cell-based, TR-FRET, antagonist arm of biased-ligand search. Melanocortin receptor 4 (Homo sapiens), P32245. MC4R-expressing cells, MTII-stimulated cAMP, LANCE TR-FRET. inhibition, % at 6.5 µM. 360,000 tested, 0.48% active. AID 540295, 2011;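 active means inhibition above its plate's cutoff, the mean of tested wells on that plate plus 3 SD, cut at about 29% in these data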
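Material: human MC4R-expressing U2OS cells. Probe or stimulus: Melanotan II challenge. Dosing: 6.5 µM single dose. Times: 30-min compound, 1-h challenge, 1-h detection, room temperature. Technique: TR-FRET with Eu-cAMP and labeled anti-cAMP, 671 nm. Replication: singlicate.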
m5-HT2A agonist = mouse Htr2a agonists via beta-arrestin recruitment, primary screen, cell-based, luminescence; CHO-K1 mHTR2A beta-arrestin complementation; percent of 30 µM serotonin response; AID 624169, 2012; 360,000 tested, 0.66% active; activation, % at 7.6 µM;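 active means activation above a run cutoff, the mean activation of all tested compounds plus 3 SD, cut at about 14% in these data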
MC4R barr agon = MC4R agonists recruiting beta-arrestin, primary screen, cell-based, luminescence, agonist arm of biased-ligand search. U2OS MC4R beta-arrestin complementation; percent of melanotan II response, DMSO zero. 360,000 tested, 0.98% active. activation, % at 8.9 µM. AID 540308, 2011. Melanocortin receptor 4 (Homo sapiens), P32245;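 active means activation above a per-plate cutoff, the mean activation of sample wells on that plate plus 3 SD, cut at about 8% in these data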
GAA850 FXN act = FXN promoter activators, primary screen, cell-based, luciferase luminescence, HEK293 lucGAA850. HEK293 lucGAA850 FXN promoter luciferase reporter, 24 h; percent of 10 µM SAHA response. activation, % at 6 µM. 360,000 tested, 0.56% active. AID 540364, 2011;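 active means activation above the average of all compounds screened plus 3 SD, cutoff fixed separately per campaign, cut at about 7.5% in these data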
Numbers stand for hits; n = inactive; x = not tested or not shown.

SMILES	AHR act	MC4R antag cAMP	m5-HT2A agonist	MC4R barr agon	GAA850 FXN act
Cc1ccccc1N=C1Nc2ccccc2N[C@]12C[C@H]1CCC(=O)N3CC[C@@H](C2)[C@@H]13	x	n	n	n	n
NNC(=O)c1ccc(COc2ccc3ccccc3c2)o1	80	n	n	n	n
COc1ccc(CNC(=O)C2CCCN2C(=O)Nc2cccc(Cl)c2)cc1 (centres undefined)	x	n	n	n	n
Oc1c(CN2CCN(c3ccccn3)CC2)cc(Cl)c2cccnc12	n	n	n	n	10
Cc1ccc(-c2nc(Nc3ccc(O)cc3)c3ccccc3n2)cc1	54.0	n	n	n	n
Nc1n[nH]c(N)c1N=Nc1ccc(F)cc1	n	n	n	n	n
CCOC(=O)c1sc(N/N=C/c2cc(Br)c(O)c(OC)c2)nc1C	66.7	n	n	n	n
Cc1oc(-c2ccccc2)nc1C(=O)Nc1nccs1	74	n	n	n	n
O=C(NC(=S)Nc1nc2ccccc2s1)c1cccs1	72.1	n	n	n	n
COc1ccc(C2=NOC(c3nnc(-c4ccccc4)o3)C2)cc1 (centres undefined)	n	n	n	n	n
Cc1cc(Nc2ccccc2)n(-c2ccc(Br)cc2)n1	n	n	n	n	n
O=C(Nc1nccs1)c1ccc2ccccc2n1	50	n	n	n	n
COc1ccc(C(NC(=O)C2CCN(CCOc3ccc(F)cc3)CC2)c2cccs2)cc1 (centres undefined)	x	n	n	n	n
CN(C)c1ccc(NC(=O)c2ccc(COc3cccc(Cl)c3)o2)cc1	71	n	n	n	n
Cc1ccc(-c2cc(C(=O)NCc3ccccn3)c3ccccc3n2)cc1C	56	n	n	n	n
CN(C)CCCNC(=O)OC1CC2CC1[C@H]1CCCCN1C2=O (some centres undefined)	x	x	n	x	x
O=C1NC(Cc2ccc(O)cc2)c2nc3ccc(Cl)cc3c(=O)n2-c2ccc(Cl)cc21 (centres undefined)	n	x	x	x	x
Cc1ccc(-c2nc(CS(=O)CC(=O)NCCCN3CCN(Cc4ccccc4)CC3)c(C)o2)cc1 (centres undefined)	n	n	n	n	n
CCCCC(=O)Nc1cc(OCC)c(NC(=S)NC)cc1OCC	71.2	n	n	n	n
CCCC(=O)Nc1nc(-c2ccccc2)ns1	70	n	n	n	n
COc1cc(OC)cc(-c2nnc(NC(=O)CCS(=O)(=O)c3ccc(C)cc3)o2)c1	65	n	n	n	n
CCOc1ccc(N(CC(=O)Nc2ccc(C)c(C)c2)S(C)(=O)=O)cc1	52	n	n	n	n
CCNC(=S)N/N=C/c1c(Cl)cccc1Cl	n	n	n	n	n
CCc1ccc2c(CN3CCc4ccccc43)cc(=O)oc2c1	n	n	n	n	n
CCS(=O)(=O)Nc1cccc(-c2nc3cccnc3s2)c1	76	n	n	n	n
SMILES	AHR act	MC4R antag cAMP	m5-HT2A agonist	MC4R barr agon	GAA850 FXN act
Nn1c(SCC(=O)Nc2ccc(F)cc2)nnc1-c1ccccn1	48	n	n	n	n
COc1cccc(/C=N/Nc2nc3ccccc3[nH]2)c1O	60.5	n	n	n	n
CNC(=O)c1cnn(-c2nc(-c3ccc(OC)cc3)cs2)c1C(F)(F)F	n	n	n	n	n
O=C(/C=C/c1ccccc1Cl)Nc1cccnc1	51.7	n	n	n	n
Cc1ccc(C(=O)N=c2sccn2C)o1	n	n	n	n	n
COc1cccc(-c2csc(N3CCN(CC(=O)NNC(=O)c4ccc(Cl)cc4)CC3)n2)c1	n	n	n	8.8	n
Cc1nn(C)c(C)c1S(=O)(=O)N(CC(=O)NC1CCCCCC1)c1ccc(C(C)C)cc1	n	n	n	n	n
CC(C)(C)S(=O)(=O)N1C[C@H]2CC/C=C\C/C=C\2[C@@H]1CCO	x	n	n	n	n
CCC1=[N+](CC(=O)c2ccc(C)cc2)CCn2c(C)ccc21	71	n	n	n	n
CC(Oc1cccnc1[N+](=O)[O-])C(=O)Nc1ccc(Cl)cn1 (centres undefined)	56.3	n	n	n	n

From PubChem BioAssay
